# MsrA inhibitor: inhibitors of bovine MsrA; purified bovine MsrA, absorbance read-out; 360,000 compounds, 0.75% hits; inhibition, % at 15.5 µM; in the data active = inhibition above about 4.5%;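 also: 0% = vehicle wells with enzyme and 100% = reference inhibitor wells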
# NadD block: blocks S. aureus nicotinate mononucleotide adenylyltransferase | inhibition, % at 20 µM | purified NadD enzyme, colorimetric absorbance read-out | 360,000 compounds, 0.78% hits; in the data active = inhibition above about 26%
# NR2E3 ag-1: activates human photoreceptor nuclear receptor NR2E3. GST-NR2E3/biotin-RetCOR TR-FRET, 1536-well. inhibition of corepressor binding, % at 4.78 µM. 320,000 compounds, 0.12% hits. AID 2300;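 active = percent inhibition above the cutoff of mean plus 3 SD of all tested compounds, set per screening campaign, cut at about 20% in these data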;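 also: 0% = DMSO wells and 100% = biotin wells as full block of FRET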
#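 Format: 1536-well format; test system: GST-NR2E3 and biotin-RetCOR proteins; read-out basis: percent inhibition of TR-FRET ratio; timing: 5 h incubation at 4 °C; detection: time-resolved FRET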
# GalR3 antagonist: human GalR3 antagonism; O60755; HEK293 GalR3-CNG cAMP membrane potential fluorescence; galR3 body fused to GalR1 C-terminus; inhibition, % at 3 µM; 360,000 compounds, 0.44% hits; AID 651719;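 active = inhibition above the screen-wide average plus 3 SD, cut at about 13% in these data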;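 also: forskolin and galanin both at EC90 stimulate the cells; cAMP rise reported by CNG channel membrane potential dye signal; 0% = forskolin plus galanin with DMSO and 100% = forskolin alone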
# Target sequence (O60755 1-299 limits assumed): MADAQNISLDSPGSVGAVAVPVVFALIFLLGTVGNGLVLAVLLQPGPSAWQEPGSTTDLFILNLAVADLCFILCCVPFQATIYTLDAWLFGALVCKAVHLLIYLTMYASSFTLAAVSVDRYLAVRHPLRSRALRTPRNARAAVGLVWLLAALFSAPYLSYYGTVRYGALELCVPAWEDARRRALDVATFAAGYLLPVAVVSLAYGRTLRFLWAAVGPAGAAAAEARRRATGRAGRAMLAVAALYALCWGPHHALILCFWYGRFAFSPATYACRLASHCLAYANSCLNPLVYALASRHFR
# NR2E3 ag-2: human photoreceptor-specific nuclear receptor agonism. Q9Y5X4. CHO-S Gal4-NCOR/VP16-NR2E3 two-hybrid, luciferase. inhibition of corepressor binding, % at 3.98 µM. 360,000 compounds, 0.35% hits;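 active = inhibition above the mean of all tested compounds plus 3 SD, cut at about 70% in these data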;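 also: 0% = DMSO with NR2E3 transfected cells and 100% = cells lacking NR2E3 construct; higher means lower luciferase signal from less NR2E3 corepressor binding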
# bovine MsrA act: activates bovine MsrA enzyme; purified bovine MsrA, absorbance read-out; activation, % at 10.6 µM; 360,000 compounds, 0.3% hits; in the data active = activation above about 7.5%;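 also: 0% = vehicle and 100% = reference activator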
# * = called active by the depositor; i = inactive; . = no result given; ! = repeats disagree. In the library only some 2.5% were active in any assay of this set; here they are far more common.
SMILES,MsrA inhibitor,NadD block,NR2E3 ag-1,GalR3 antagonist,NR2E3 ag-2,bovine MsrA act
Cn1sc2ccccc2c1=O,1.1,-2.6,.,-6.8,20.1,7.8*
Cc1ccc(N2C(=O)c3cccc4c(N)ccc(c34)C2=O)c2cccnc12,-0.3,2.1,-0.6,19.2*,-22.9,-2.0
CCN1C(=C(C#N)C#N)C=Cc2cc(C)ccc21,1.6,-6.2,6.2,-2.0,-1.4,0.1
CCOC(=O)C1(Cc2cccc(OC)c2)CCN(CC2CC=CCC2)CC1 (stereo unspecified),1.6,-4.0,-2.9,-8.2,9.1,-2.6
Cc1cc(C)c2nc(-c3ccccn3)cc(C(=O)Nc3ccc(S(=O)(=O)Nc4onc(C)c4C)cc3)c2c1,.,40.9*,-0.7,.,-18.0,-4.1
Cc1nn(-c2ccccc2)c(N)c1N=Nc1ccc2ccccc2c1,-0.5,-0.9,3.3,-4.2,-94.8,-1.2
Cc1nn(C)c(C)c1N1C(=O)c2cccc3c(N)ccc(c23)C1=O,-1.1,-2.0,-6.6,12.0,-19.1,-2.0
NC(=O)COc1c(-c2ccco2)oc2ccccc2c1=O,4.6*,-3.7,0.1,-1.8,1.7,-8.3
Cc1nc(-c2ccccc2)nc2sc(C(=O)c3ccc(F)cc3)c(N)c12,1.1,3.2,-5.2,-1.4,-33.5,-0.2
COc1ccc(CCNS(=O)(=O)c2ccc(S(=O)(=O)N3CCCC3)cc2)cc1OC,-0.4,-3.6,3.2,-1.5,17.0,-1.4
Cc1ccc2c(C)nc(/N=C(\N)NC(=O)N3c4ccccc4Sc4ccccc43)nc2c1,-1.2,26.4,1.5,1.4,-19.0,-10.1
CCCCCc1ccc(S(=O)(=O)NCCc2ccncc2)cc1,-1.1,2.2,1.8,-9.7,88.4*,-0.2
Cc1cc(C)cc(OCC(=O)N/N=C/c2ccccn2)c1,-0.5,-1.7,1.6,-5.4,-0.9,-2.7
CCOC(=O)c1c(-c2ccccc2)csc1NC(=O)C1CCCO1 (stereo unspecified),-0.1,-2.3,1.5,0.0,-0.6,-0.3
COc1ccc(-c2oc(=O)c3cc(OC)c(OC)cc3c2C#CCCO)cc1,0.4,-19.5,.,-3.3,0.7,-5.5
CN(CC(=O)Nc1sccc1C#N)Cc1ccccc1,-0.2,0.2,-3.2,-5.0,-10.6,-2.5
O=C(Cn1nc(C(F)F)cc1C1CC1)N1CCCC1,0.9,0.6,5.4,-9.0,-28.4,4.7
CCN=c1scc(C)n1/N=C/c1cc(Br)c(O)c(OC)c1,3.1,35.3*,4.0,6.1,-21.6,-6.8
COc1ccc(/C=N/Nc2nc(-c3ccc(Cl)cc3)cc(C(F)(F)F)n2)c(OC)c1,4.6*,24.6,-4.5,-1.1,13.8,-1.7
N#C/C(=C\c1ccc(N2CCCC2)c([N+](=O)[O-])c1)c1nc2ccccc2[nH]1,-0.1,31.5*,0.4,-3.4,-38.1,-4.8
Cc1c(N=Cc2nc3ccccc3n2C)c(=O)n(-c2ccccc2)n1C,5.1*,0.7,1.2,-0.9,-10.7,-5.9
CC(=O)N1c2ccc(S(=O)(=O)N3CCC(C(=O)Nc4cccc(C)c4)CC3)cc2CC1C (stereo unspecified),1.6,2.0,-2.5,-4.9,32.5,-3.6
CCCCOc1ccc(Br)cc1CSC(=N)N,-0.3,-6.1,.,23.1*,46.8,-1.8
Cc1c(-c2ccccc2)oc2c(C(=O)OCC(=O)Nc3cccc(F)c3)cccc2c1=O,-1.4,6.4,0.5,-1.1,-12.8,-2.1
COC(=O)C1=C(N)Oc2cc(C)[nH]c(=O)c2C1c1ccncc1 (stereo unspecified),2.2,2.3,-0.9,-1.3,-13.1,-2.2
Oc1ccc(/C=N/Nc2nc(-c3cccnc3)nc3ccccc23)c(O)c1,0.4,39.3*,-1.3,0.7,-54.6,-4.0
COc1ccccc1CCNC(=O)CC1C(=O)NCCN1CCCc1ccccc1 (stereo unspecified),-0.7,4.8,1.9,-3.6,-18.9,-9.9
COc1ccc(C)cc1NC(=O)C1CCN(S(=O)(=O)c2cccc3nonc23)CC1,1.1,-5.0,2.6,-8.3,-19.1,-3.2
O=C(C1=C[C@H](c2ccc(C(F)(F)F)cc2)C[C@H](OCCCCO)O1)N1CCN(Cc2ccc3c(c2)OCO3)CC1,-0.9,-7.4,7.2,-4.7,19.1,-1.0

# Compound activity: PubChem BioAssay, several laboratories
